Assay results published in ChEMBL document CHEMBL1143366, “Synthesis and antitumor activity of novel enediyne-linked pyrrolo[2,1-c][1,4]benzodiazepine hybrids” (Bioorg Med Chem, 2009).
Active and inactive are the calls of the source. No cut-off for these calls is given here.

Columns and labels:
[1] = Cytotoxicity against human 293T cells assessed as survival at 4 uM after 24 hrs by MTT assay; assay type: cell-based, HEK-293T; details: read-out: Survival
Outline: (§1)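 Cells seeded at 2500 cells/well, incubated overnight, then exposed to agents at 4 µM for 24 h. Medium replaced with MTT dye, 2 h at 37 °C. Formazan dissolved in DMSO, absorbance read at 540 nm. Survival expressed as % of untreated control.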

A-375 = test: Cytotoxicity against human A375 cells assessed as survival at 4 uM after 24 hrs by MTT assay; assay type: functional; details: A-375, 24 h, read-out: Survival; outline: as §1
NCI-H1355 = test: Cytotoxicity against human NCI-H1355 cells assessed as survival at 4 uM after 24 hrs by MTT assay; assay type: functional; details: NCI-H1355, 24 h, read-out: Survival; outline: as §1
A2058 = test: Cytotoxicity against human A2058 cells assessed as survival at 4 uM after 24 hrs by MTT assay; assay type: functional; details: A2058, 24 h, read-out: Survival; outline: as §1
MCF7 [2] = test: Cytotoxicity against human MCF7 cells assessed as survival at 4 uM after 24 hrs by MTT assay; assay type: functional; details: MCF7, 24 h, read-out: Survival; outline: as §1
[3] = Cell cycle arrest in human 293T cells assessed as accumulation at sub-G1 phase at 4 uM after 24 hrs using propidium iodide staining by FACS; assay type: functional, cell-based; details: HEK-293T
Outline: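 293T cells exposed to 4 µM agents for 24 h, harvested by trypsinization and fixed in 50% cold ethanol at −20 °C. Washed in PBS, then RNase A (100 µg/mL) for 20 min at 37 °C. DNA content of 10,000 events read by flow cytometry. Result is % of cells in the sub-G1 peak.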

RXF 393 = test: Cytotoxicity against human RXF393 cells after 24 hrs by MTT assay; assay type: functional; details: RXF 393, 24 h
IGROV-1 = test: Cytotoxicity against human IGROV1 cells after 24 hrs by MTT assay; assay type: functional; details: IGROV-1, 24 h
HEK-293T [4] = test: Induction of apoptosis in human 293T cells assessed as early apoptotic cells at 4 uM after 24 hrs using annexin V-FITC/propidium iodide staining by flow cytometry; assay type: functional
Outline: (§2)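 293T cells were treated for 24 h with 4 µM agent or graded concentrations, then harvested by trypsinization and centrifugation. Annexin V-FITC was added to 10⁶ cells per sample, with simultaneous PI staining. About 10,000 cells per group were analysed by flow cytometry, with annexin V⁺/PI⁻ scored as early apoptotic.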

HEK-293T [5] = test: Induction of apoptosis in human 293T cells assessed as decrease in p53 protein expression at 4 uM after 24 hrs by Western blot analysis; assay type: functional, cell-based
Outline: (§3)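 293T cells were exposed for 24 h to graded concentrations (0, 1, 2 and 4 µM shown) or to 4 µM agent. Cell lysates were immunoblotted for caspase-3 (CPP32) and p53, with actin as the loading control. Primary antibody ran 2 h at room temperature or overnight at 4 °C, then HRP secondary 1 h at room temperature, with chemiluminescent detection.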

SK-MEL-2 = test: Cytotoxicity against human SK-MEL-2 cells after 24 hrs by MTT assay; assay type: functional; details: SK-MEL-2, 24 h
MOLT-4 = test: Cytotoxicity against human MOLT4 cells after 24 hrs by MTT assay; assay type: functional; details: MOLT-4, 24 h
HEK-293T [6] = test: Induction of apoptosis in human 293T cells assessed as early apoptotic cells at 1 uM after 24 hrs using annexin V-FITC/propidium iodide staining by FACS; assay type: functional; outline: as §2
CCRF-CEM = test: Cytotoxicity against human CCRF-CEM cells after 24 hrs by MTT assay; assay type: functional
RPMI-8226 = test: Cytotoxicity against human RPMI8226 cells after 24 hrs by MTT assay; assay type: functional; details: RPMI-8226, 24 h
CAKI-1 = test: Cytotoxicity against human Caki1 cells after 24 hrs by MTT assay; assay type: functional; details: CAKI-1, 24 h
HEK-293T [7] = test: Induction of apoptosis in human 293T cells assessed as necrotic cells at 4 uM after 24 hrs using annexin V-FITC/propidium iodide staining by flow cytometry; assay type: functional; outline: as §2
HEK-293T [8] = test: Induction of apoptosis in human 293T cells assessed as decrease in p53 protein expression at 1 uM after 24 hrs by Western blot analysis; assay type: functional, cell-based; outline: as §3
HEK-293T [9] = test: Induction of apoptosis in human 293T cells assessed as necrotic cells at 2 uM after 24 hrs using annexin V-FITC/propidium iodide staining by FACS; assay type: functional; outline: as §2
MDA-MB-435 = test: Cytotoxicity against human MDA-MB-435 cells after 24 hrs by MTT assay; assay type: functional; details: MDA-MB-435, 24 h
OVCAR-8 = test: Cytotoxicity against human OVCAR8 cells after 24 hrs by MTT assay; assay type: functional; details: OVCAR-8, 24 h
HEK-293T [10] = test: Induction of apoptosis in human 293T cells assessed as degradation of caspase 3 at 4 uM after 24 hrs by Western blot analysis; assay type: functional, cell-based; outline: as §3
HEK-293T [11] = test: Induction of apoptosis in human 293T cells at 4 uM after 24 hrs using annexin V-FITC staining by FACS; assay type: functional; outline: as §2
HEK-293T [12] = test: Induction of apoptosis in human 293T cells assessed as early apoptotic cells at 2 uM after 24 hrs using annexin V-FITC/propidium iodide staining by FACS; assay type: functional; outline: as §2
OVCAR-3 = test: Cytotoxicity against human OVCAR-3 cells after 24 hrs by MTT assay; assay type: functional; details: OVCAR-3, 24 h
SW-620 = test: Cytotoxicity against human SW620 cells after 24 hrs by MTT assay; assay type: functional; details: SW-620, 24 h
HEK-293T [13] = test: Induction of apoptosis in human 293T cells assessed as necrotic cells at 1 uM after 24 hrs using annexin V-FITC/propidium iodide staining by FACS; assay type: functional; outline: as §2
HEK-293T [14] = test: Induction of apoptosis in human 293T cells assessed as degradation of caspase 3 after 24 hrs by Western blot analysis; assay type: functional, cell-based; outline: as §3
HEK-293T [15] = test: Induction of apoptosis in human 293T cells assessed as DNA repair deficiency at > 2 uM; assay type: functional, cell-based; outline: as §3
T47D = test: Cytotoxicity against human T47D cells after 24 hrs by MTT assay; assay type: functional
HEK-293T [16] = test: Induction of apoptosis in human 293T cells assessed as change in morphology after 24 hrs; assay type: functional, cell-based
Outline: (§4)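 293T cells (5×10⁵/well) were grown for one day, then treated for 24 h with 4 µM agent or graded concentrations. Morphology was photographed by phase-contrast microscopy at 200×.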

MCF7 [17] = test: Cytotoxicity against human MCF7 cells after 24 hrs by MTT assay; assay type: functional; details: MCF7, 24 h
BT-549 = test: Cytotoxicity against human BT549 cells after 24 hrs by MTT assay; assay type: functional; details: BT-549, 24 h
HEK-293T [18] = test: Induction of apoptosis in human 293T cells assessed as change in morphology at 4 uM after 24 hrs; assay type: functional, cell-based; outline: as §4

COc1cc2c(cc1OC/C=C\COCC#Cc1ccccc1C#Cc1ccccc1)N=C[C@@H]1CCCN1C2=O
viability at 24 h, 4 µM [1]: 44%
viability at 4 µM (A-375): 33.9%
viability at 4 µM (NCI-H1355): 44%
viability at 4 µM (A2058): 39.1%
viability at 4 µM (MCF7 [2]): 44%
Activity [3]: 15.6%

COc1cc2c(cc1OCCCCC#Cc1ccccc1C#Cc1ccccc1)N=C[C@@H]1CCCN1C2=O
viability at 24 h, 4 µM [1]: 19.2%
viability at 4 µM (A-375): 28.3%
viability at 4 µM (NCI-H1355): 75.2%
viability at 4 µM (A2058): 49.5%
viability at 4 µM (MCF7 [2]): 85.2%
Activity [3]: 13.2%

COc1cc2c(cc1O)N=C[C@@H]1CCCN1C2=O
viability at 24 h, 4 µM [1]: 68.9%
viability at 4 µM (A-375): 50.2%
viability at 4 µM (NCI-H1355): 73.9%
viability at 4 µM (A2058): 63.4%
viability at 4 µM (MCF7 [2]): 72.3%
Activity [3]: 10%

COc1cc2c(cc1OC/C=C/COCC#Cc1ccccc1C#Cc1ccccc1)N=C[C@@H]1CCCN1C2=O
viability at 24 h, 4 µM [1]: 48.4%
viability at 4 µM (A-375): 42.9%
viability at 4 µM (NCI-H1355): 67.4%
viability at 4 µM (A2058): 43%
viability at 4 µM (MCF7 [2]): 70.4%
Activity [3]: 13.9%

COc1cc2c(cc1OCCCC#Cc1ccccc1C#Cc1ccccc1)N=C[C@@H]1CCCN1C2=O
GI50 (RXF 393): 686 nM
GI50 (IGROV-1): 549 nM
Activity (HEK-293T [4]): 1.5%
Activity (HEK-293T [5]): Active
GI50 (SK-MEL-2): 924 nM
GI50 (MOLT-4): 648 nM
Activity (HEK-293T [6]): 2.1%
GI50 (CCRF-CEM): 422 nM
GI50 (RPMI-8226): 285 nM
GI50 (CAKI-1): 485 nM
viability at 24 h, 4 µM [1]: 28.7%
Activity (HEK-293T [7]): 17.4%
viability at 4 µM (A-375): 22.3%
Activity (HEK-293T [8]): inactive
viability at 4 µM (NCI-H1355): 87.7%
viability at 4 µM (A2058): 47.2%
Activity (HEK-293T [9]): 14.5%
GI50 (MDA-MB-435): 468 nM
GI50 (OVCAR-8): 394 nM
Activity (HEK-293T [10]): Active
Activity (HEK-293T [11]): 25.4%
Activity (HEK-293T [12]): 2.2%
GI50 (OVCAR-3): 520 nM
viability at 4 µM (MCF7 [2]): 49.7%
GI50 (SW-620): 478 nM
Activity (HEK-293T [13]): 13.7%
Activity (HEK-293T [14]): Dose-dependent effect
Activity (HEK-293T [15]): Active
GI50 (T47D): 779 nM
Activity [3]: 14.5%
Activity (HEK-293T [16]): Dose-dependent effect
GI50 (MCF7 [17]): 305 nM
GI50 (BT-549): 641 nM

COc1cc2c(cc1OC/C=C/COCCC#Cc1ccccc1C#Cc1ccccc1)N=C[C@@H]1CCCN1C2=O
viability at 24 h, 4 µM [1]: 35.2%
viability at 4 µM (A-375): 33.4%
viability at 4 µM (NCI-H1355): 85.2%
viability at 4 µM (A2058): 46.2%
viability at 4 µM (MCF7 [2]): 59.2%
Activity [3]: 13.6%

COc1cc2c(cc1OCCCCCCNC(=O)c1cc3ccccc3[nH]1)N=C[C@@H]1CCCN1C2=O
Activity (HEK-293T [5]): Active
Activity (HEK-293T [18]): Active
Activity (HEK-293T [10]): Active
Activity (HEK-293T [11]): 19.4%

COc1cc2c(cc1OCC=CCOCCC#Cc1ccccc1C#Cc1ccccc1)N=C[C@@H]1CCCN1C2=O
viability at 24 h, 4 µM [1]: 60.7%
viability at 4 µM (A-375): 85.7%
viability at 4 µM (NCI-H1355): 71%
viability at 4 µM (A2058): 84.5%
viability at 4 µM (MCF7 [2]): 83.8%
Activity [3]: 13.3%

COc1cc2c(cc1OCC#Cc1ccccc1C#Cc1ccccc1)N=C[C@@H]1CCCN1C2=O
viability at 24 h, 4 µM [1]: 48.9%
viability at 4 µM (A-375): 13.1%
viability at 4 µM (NCI-H1355): 70.9%
viability at 4 µM (A2058): 46.1%
viability at 4 µM (MCF7 [2]): 48.9%
Activity [3]: 6.3%
